According to publication PMC6301076 (Bioorganic & medicinal chemistry letters, 2018):
Several values for one entry are separate records, joined by “and”; a condition that tells them apart may be missing. Identical values can stand only once. Like-named read-outs stand apart in the source and are kept apart here. Marks after values point to notes of the source that are not given here.

Tests used:
[1] = Aqueous solubility by nephelometry; assay type: physicochemical; settings: concentration range; for Sol2.0: 0.01 M HCl (approx. pH 2.0); for Sol6.5: pH 6.5 phosphate buffer
[2] = test system: S. mansoni; settings: cited from earlier work; for single oral dose ED50: S. mansoni mouse model
[3] = In vitro intrinsic clearance in mouse liver microsomes; assay type: in vitro ADME; settings: absence of co-factor
Procedure, shortened: (§1)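 Test compound incubated with human or mouse liver microsomes. Control incubations without NADPH detect cofactor-independent degradation, such as by non-specific microsomal esterases. Read-out is intrinsic clearance, also expressed as in vitro half-life.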

[4] = In vitro intrinsic clearance in human liver microsomes; assay type: in vitro ADME; settings: absence of co-factor
Procedure, shortened: as §1

[5] = test system: S. mansoni; test: In vivo antischistosomal activity in S. mansoni-infected mice; settings: 1 × 100 mg/kg po
[6] = test system: cultured adult S. mansoni; settings: cited from earlier work
[7] = after 100 mg/kg oral dose of Ro 13-3978 to mice; cited from earlier work
[8] = Plasma exposure after oral administration to mice; assay type: in vivo; settings: 100 mg/kg, plasma concentration versus time profile
[9] = test system: schistosomula (NTS); settings: 10 μM concentration; cited from earlier work

Row | Structure (SMILES) | Sol2.0 [1] | Sol6.5 [1] | also measured
1 | CC(C)(NC(=O)Cc1ccc(F)c(C(F)(F)F)c1)C(=O)O [compound 6] | 50 to 100 µg/mL | 25 to 50 µg/mL | 
2 | CC(C)(CC(=O)Nc1ccc(F)c(C(F)(F)F)c1)C(=O)O [compound 5] | 25-50/25-50 μg/mL | 25-50/25-50 μg/mL | 
3 | O=C(Nc1ccc(F)c(C(F)(F)F)c1)NC1(C(=O)O)CC1 [compound 8] | >100/>100 μg/mL | >100/>100 μg/mL | 
4 | O=C(C1CCCCC1)N1CC(=O)N2CCc3ccccc3C2C1 (stereo not drawn) [praziquantel, reference compound] |  |  | single oral dose ED50 [2]: 172 mg/kg
5 | CCOC(=O)C(C)(C)NC(=O)Nc1ccc(F)c(C(F)(F)F)c1 [compound 13] | 3.1-6.3/3.1-6.3 μg/mL | 3.1-6.3/3.1-6.3 μg/mL | stability in control microsomal incubations [3]: underwent non-NADPH mediated degradation; stability in control microsomal incubations [4]: underwent non-NADPH mediated degradation; S. mansoni WBR [5]: 70^f %
6 | CC(C)(NC(=O)Nc1ccccc1)C(=O)O [compound 3] |  | 50 to 100 µg/mL | 
7 | CC(C)(C(=O)O)N1CCCN(c2ccc(F)c(C(F)(F)F)c2)C1=O [compound 4] | >100/>100 μg/mL | >100/>100 μg/mL | 
8 | CC1(C)NC(=O)N(c2ccc(F)c(C(F)(F)F)c2)C1=O [Ro 13-3978, reference compound] |  |  | single oral dose ED50 [2]: 15 mg/kg; effect on cultured adult S. mansoni [6]: little effect
9 | CC(C)(C(=O)O)N1Cc2cc(F)c(C(F)(F)F)cc2NC1=O [compound 11] | 50 to 100 µg/mL |  | 
10 | CC(C)(C(=O)O)n1c(=O)[nH]c2cc(C(F)(F)F)c(F)cc21 [compound 10] | 50 to 100 µg/mL |  | 
11 | O=C(Nc1ccc(F)c(C(F)(F)F)c1)NC1(C(=O)O)CCC1 [compound 9] | 50 to 100 µg/mL |  | 
12 | CC(C)(NC(=O)Nc1ccc(F)c(C(F)(F)F)c1)C(N)=O [compound 12] | 50-100/50-100 μg/mL | 50-100/50-100 μg/mL | 
13 | CC(C)(NC(=O)Nc1ccc(F)c(C(F)(F)F)c1)C(=O)O [compound 2] | 25 to 50 µg/mL |  | exposure relative to that of Ro 13-3978, based on AUC0-24h [7]: < 1%; oral absorption [8]: rapid and extensive absorption; S. mansoni WBR ([2]; 1 × 100 mg/kg po, S. mansoni-infected mice, ref 4 (Wang et al.), 100 mg/kg): 67% and 67^d %; activity against cultured adult S. mansoni ([6]; 10 μM concentration): no activity; activity against schistosomula (NTS) [9]: no activity
14 | O=C(O)CNC(=O)Nc1ccc(F)c(C(F)(F)F)c1 [compound 7] | >100/>100 μg/mL | >100/>100 μg/mL | 
